# A selection: hits, their analogues and other compounds. The true share with any hit is near 2.5%.
# SENP8 block-1 – human SENP8 protease inhibitors, primary screen, biochemical, fluorescence, Nedd8 protein substrate, uHTS; Sentrin-specific protease 8 (Homo sapiens), Q96LD8; recombinant SENP8; inhibition, % at 20 µM; hit rate 0.64% among 360,000; AID 602440, 2012; in the data active = inhibition mostly above about 40%, no sharp cut-off; inactive = mostly below about 27%
# SENP8 block-2 – SENP8 protease inhibitors, primary screen, biochemical, luminescence; hit rate 1.2% among 330,000; inhibition, % at 10 µM; purified SENP8, Z-RLRGG-aminoluciferin cleavage; in the data active = inhibition above about 50%
# SENP6 inh – SENP6 protease inhibitors, primary screen, biochemical, luminescence, uHTS; inhibition, % at 10 µM; hit rate 1.8% among 330,000; Recombinant SENP6 catalytic domain, aminoluciferin luminescence; AID 2599, 2010; Sentrin-specific protease 6 (Homo sapiens), Q9GZR1;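 active = inhibition above about 50% at the single tested dose, limit read from the data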;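 also: plate controls were DMSO wells with enzyme for no effect and DMSO wells lacking enzyme for full effect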
# Target sequence (Q9GZR1 628-1112 limits assumed): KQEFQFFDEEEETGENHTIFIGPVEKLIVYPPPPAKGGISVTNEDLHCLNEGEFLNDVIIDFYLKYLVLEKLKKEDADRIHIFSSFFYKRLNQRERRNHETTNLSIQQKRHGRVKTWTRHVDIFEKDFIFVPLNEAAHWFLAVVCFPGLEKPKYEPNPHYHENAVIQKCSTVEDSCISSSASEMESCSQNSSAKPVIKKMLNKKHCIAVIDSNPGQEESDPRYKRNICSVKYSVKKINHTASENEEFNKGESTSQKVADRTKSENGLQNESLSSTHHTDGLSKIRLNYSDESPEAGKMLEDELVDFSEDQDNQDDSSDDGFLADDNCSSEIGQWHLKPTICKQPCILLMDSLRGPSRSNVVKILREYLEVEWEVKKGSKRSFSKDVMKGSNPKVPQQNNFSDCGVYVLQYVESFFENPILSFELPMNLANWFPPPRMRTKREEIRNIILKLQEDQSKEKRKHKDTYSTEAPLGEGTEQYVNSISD
# SENP1 inh – human SENP1 catalytic domain inhibitors, primary screen, biochemical, FRET, uHTS; Sentrin-specific protease 1 (Homo sapiens), Q9P0U3; hit rate 0.21% among 360,000; recombinant SENP1 catalytic domain, CyPet-SUMO1-YPet FRET cleavage; inhibition, % at 10 µM;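 active = inhibition at least 30% at 10 µM, raw YFP signal under a set limit, fluorescence ratio 0.5 to 1.5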;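 also: 0% = enzyme with DMSO and 100% = no enzyme wells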
#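 Test system: human SENP1 catalytic domain; medium: Tris pH 8 buffer plus EDTA, NaCl, BME, BSA, NP40, catalase; incubation: 50 min reaction at room temperature; technique: FRET, CFP and YFP emission; controls: no-enzyme low control and enzyme-plus-DMSO high control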
# SENP7 block – SENP7 protease inhibitors, primary screen, biochemical, luminescence, uHTS. Sentrin-specific protease 7 (Homo sapiens), Q9BQF6. hit rate 1.5% among 330,000. AID 434973, 2010. recombinant SENP7, Z-RLRGG-aminoluciferin luminescence, 40 min. inhibition, % at 5 µM;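 active = inhibition above about 50% at the single test dose, limit read from the data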;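 also: plate controls were DMSO with enzyme for no effect and no enzyme buffer wells for full effect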
# SENP8 confirm – SENP8 protease inhibitors, retest, confirmation, biochemical, luminescence, single concentration | hit rate 40% among 6,200 | shares compounds with SENP7 block | inhibition, % at 12.5 µM | Recombinant SENP8, Z-RLRGG-aminoluciferin luminescence, 60 min;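 active = mean inhibition across replicates above about 50%, limit read from the data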
# SENP6 confirm – SENP6 protease inhibitors, confirmation, biochemical, luminescence, single concentration | inhibition, % at 12.5 µM | shares compounds with SENP7 block | hit rate 58% among 6,200 | recombinant SENP6, Z-RLRGG-aminoluciferin luminescence
# SENP7 conf – SENP7 protease inhibitors, retest, confirmation, biochemical, luminescence, single concentration; recombinant SENP7, Z-RLRGG-aminoluciferin luminescence, 40 min; shares compounds with SENP7 block; inhibition, % at 12.5 µM; hit rate 69% among 6,200
# Casp3 SENP sel – caspase-3 protease inhibitors, confirmation, selectivity assay for SENP inhibitor project, biochemical, single concentration | shares compounds with SENP7 block | purified caspase-3, Z-DEVD-aminoluciferin luminescence, 60 min | inhibition, % at 12.5 µM | hit rate 60% among 6,200 | AID 488918, 2010;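 active = mean inhibition above about 50%, limit read from the data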;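 also: plate controls were enzyme with DMSO for no effect and wells without caspase-3 for full effect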
# Luc interf – luminescence interference (SENP counter-screen); shares compounds with SENP7 block; Pre-incubated SENP8/Z-RLRGG-aminoluciferin, luciferase luminescence interference; inhibition, % at 12.5 µM; hit rate 39% among 6,200; AID 488919;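 active = mean inhibition above about 50% when retested at one dose, limit read from the data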;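 also: plate controls were DMSO wells with completed reaction for no effect and substrate without enzyme for full effect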
# * = called active by the depositor; i = inactive; nt = no result given.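 The calls were made as follows, unless noted: active = mean inhibition above about 50% in the one-dose retest (limit read from the data); inactive = the rest.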
SMILES,SENP8 block-1,SENP8 block-2,SENP6 inh,SENP1 inh,SENP7 block,SENP8 confirm,SENP6 confirm,SENP7 conf,Casp3 SENP sel,Luc interf
COc1ccc(C(=O)Nc2ccc(Cl)c(Cl)c2)c(OC)n1,9,-6,12,2,51*,18,14,25,34,14
O=C(NCCN1CCOCC1)C1CCC(CNS(=O)(=O)c2ccc(Cl)cc2)CC1 (stereo unspecified),7,-52,10,3,60*,1,-2,-3,-3,-2
c1coc(CNc2nc3ccccc3s2)c1,12,17,58*,-4,43,23,23,70*,55*,41
CSc1ccc(/C=N/NC(=O)c2ccc(C)c(C)c2)cc1,-100,-6,-28,-1,-1,nt,nt,nt,nt,nt
COc1ccccc1-c1nc2ccccc2nc1-c1ccccc1OC,-248,4,0,-2,-6,nt,nt,nt,nt,nt
CCC(N=c1cc(-c2ccc(OC)c(OC)c2)oc2ccc(C)cc12)C(=O)O (stereo unspecified),-409,-4,7,-45,-2,nt,nt,nt,nt,nt
Cc1ccc(-c2nnc(Nc3ccccc3)o2)cc1,-90,95*,97*,2,4,-2,93*,75*,87*,37
Cc1nc(Cl)sc1C(=O)Nc1ccc(C(C)(C)C)cc1,14,60*,-28,2,62*,71*,64*,84*,51*,48
COc1ccccc1-c1noc(-c2ccncc2)n1,18,23,53*,1,51*,42,41,77*,76*,52*
O=C(Nc1sc2c(c1C(=O)O)CCCCC2)c1cccs1,-61,95*,96*,0,71*,98*,98*,102*,94*,96*
COc1ccc(-n2nc3ccc(NS(C)(=O)=O)cc3n2)cc1Cl,i,51*,72*,-15,74*,-7,39,75*,55*,-2
Nc1ccc(Nc2nc(-c3cccs3)cs2)cc1,11,37,-11,1,2,nt,nt,nt,nt,nt
O=C(Nc1ccccn1)c1cccs1,22,-1,4,-3,9,nt,nt,nt,nt,nt
Cc1ccc(OCc2nnc(SC(C)C(=O)O)n2-c2ccccc2)cc1 (stereo unspecified),10,-12,-37,0,-6,nt,nt,nt,nt,nt
CC(C)(C)Sc1ccc([N+](=O)[O-])cc1C(=O)Nc1ccncc1,24,12,11,-1,2,nt,nt,nt,nt,nt
CC1CCN(c2cc(N(C)CCO)c([N+](=O)[O-])c3nonc23)CC1,28,4,2,6,90*,9,7,-2,-5,-7
Cc1noc(C)c1COC(=O)c1csc2c1CCC(C)C2 (stereo unspecified),14,-8,-4,1,1,nt,nt,nt,nt,nt
CCCc1cc(=O)oc2cc(C)cc(OC(C)C(=O)NCCN3CCOCC3)c12 (stereo unspecified),-262,0,5,1,1,nt,nt,nt,nt,nt
CC1(C)CC(NC(=S)NCc2ccc3c(c2)OCO3)CC(C)(C)N1,nt,1,-11,nt,-2,nt,nt,nt,nt,nt
O=C(Nc1ccccc1)c1ccc(OC(=O)c2ccccc2)cc1,5,13,54*,0,81*,4,8,12,9,0
O=C1/C(=N\S(=O)(=O)c2cccs2)C([n+]2ccc(CCCc3ccccc3)cc2)=C([O-])c2ccccc21,32,39,60*,3,21,-10,28,5,-1,-11
CC(C)(C)c1ccc(C(=O)O/N=C(\N)c2ccccn2)cc1,14,94*,97*,1,98*,86*,98*,102*,95*,76*
CCCCN1C(=O)C2(NNc3ccccc3O2)c2ccccc21 (stereo unspecified),-47,6,8,45,0,nt,nt,nt,nt,nt
Cc1noc(N)c1C(=O)Nc1ccc(C(C)(C)C)cc1,14,69*,29,0,86*,14,80*,96*,80*,80*
O=C(Nc1ccc2c(c1)OCCO2)c1coc2ccccc2c1=O,-226,86*,98*,-50,98*,86*,85*,92*,71*,14
SMILES,SENP8 block-1,SENP8 block-2,SENP6 inh,SENP1 inh,SENP7 block,SENP8 confirm,SENP6 confirm,SENP7 conf,Casp3 SENP sel,Luc interf
CC(=O)Nc1ccc(NC(=O)CSc2nnc(NC(=O)c3cccc(F)c3)s2)cc1,-73,68*,77*,2,52*,62*,70*,91*,82*,19
c1ccc2c(c1)[nH]c1c3ccccc3sc21,7,-5,5,2,7,nt,nt,nt,nt,nt
C(/C=C/c1ccccc1)=N/N1CCN(c2ccccc2)CC1,24,-12,14,1,61*,12,12,25,39,12
Cc1ccc(NC(=O)c2cccc3cccnc23)cc1,16,30,54*,0,28,50*,45,72*,32,30
CC[C@@H]1Cc2[nH][nH]c(=O)c2[C@H](c2ccc(Cl)cc2)O1,21,nt,nt,0,nt,nt,nt,nt,nt,nt
O=C(Nc1ccc(OC(F)(F)F)cc1)Nc1cccc([N+](=O)[O-])c1,14,28,56*,3,24,8,26,72*,6,0
Cc1ccc(C(=O)NCC(=O)OCN2C(=O)c3ccccc3C2=O)cc1C,14,-5,-12,-1,7,nt,nt,nt,nt,nt
CCS(=O)(=O)c1nc(S(=O)(=O)c2ccc(C)cc2)c(NCCCN2CCOCC2)s1,9,4,-4,4,-1,nt,nt,nt,nt,nt
Cc1ccc(-c2noc(/C=C/c3ccccc3)n2)cc1,10,14,22,0,4,nt,nt,nt,nt,nt
CCC(=O)Nc1cc2nn(-c3ccc(OC)cc3)nc2cc1C,-299,-15,-15,1,57*,11,10,15,10,3
CC(=O)c1sc(NC(=O)C2COc3ccccc3O2)nc1C (stereo unspecified),-46,29,52*,0,19,20,24,62*,62*,51*

# High-throughput results: PubChem BioAssay, Sanford-Burnham Center for Chemical Genomics
